Reference: ChEMBL document CHEMBL3616441, “Discovery of a Selective and CNS Penetrant Negative Allosteric Modulator of Metabotropic Glutamate Receptor Subtype 3 with Antidepressant and Anxiolytic Activity in Rodents” (J Med Chem, 2015)
Active and inactive are the calls of the source. The rule behind the calls is not given here.

Legend:
[1] = biological target: Metabotropic glutamate receptor 3 (Rattus norvegicus, UniProt P31422); experiment: Negative allosteric modulation of rat mGlu3 receptor assessed as calcium mobilization by cell based fluorescence assay; type: functional
Chain of Metabotropic glutamate receptor 3 (P31422 whole entry): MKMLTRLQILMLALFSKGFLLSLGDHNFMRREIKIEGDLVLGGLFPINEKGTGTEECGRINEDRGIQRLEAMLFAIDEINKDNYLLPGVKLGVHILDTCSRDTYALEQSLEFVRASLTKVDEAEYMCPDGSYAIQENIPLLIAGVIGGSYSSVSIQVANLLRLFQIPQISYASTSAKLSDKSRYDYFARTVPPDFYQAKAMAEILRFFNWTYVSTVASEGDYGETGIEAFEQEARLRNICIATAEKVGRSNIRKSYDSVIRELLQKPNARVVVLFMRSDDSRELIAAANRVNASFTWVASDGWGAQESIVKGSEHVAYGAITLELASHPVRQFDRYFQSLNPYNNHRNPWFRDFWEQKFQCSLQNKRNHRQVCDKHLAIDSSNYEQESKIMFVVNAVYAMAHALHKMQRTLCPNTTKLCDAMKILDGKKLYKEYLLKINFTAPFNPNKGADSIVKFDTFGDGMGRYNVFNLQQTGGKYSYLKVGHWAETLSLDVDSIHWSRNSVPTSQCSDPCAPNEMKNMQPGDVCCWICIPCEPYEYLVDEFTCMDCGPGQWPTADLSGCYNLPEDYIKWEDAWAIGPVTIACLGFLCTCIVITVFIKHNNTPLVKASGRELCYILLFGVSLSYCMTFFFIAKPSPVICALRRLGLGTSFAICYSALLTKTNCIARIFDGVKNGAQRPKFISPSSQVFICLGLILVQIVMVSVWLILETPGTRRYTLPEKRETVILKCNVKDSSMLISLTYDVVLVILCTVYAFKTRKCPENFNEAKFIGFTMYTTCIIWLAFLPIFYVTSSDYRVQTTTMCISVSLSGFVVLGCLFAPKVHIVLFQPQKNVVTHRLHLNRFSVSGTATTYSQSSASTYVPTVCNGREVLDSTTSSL
Outline: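 Cell line stably expressing rat mGlu3 with the promiscuous G-protein Gα15. Calcium mobilization with fluorescence read-out, inhibition of the glutamate response. Full concentration-response curves, top concentration 30 μM. % Glu Max is the response with 30 μM test compound as a percentage of the maximal response to 100 μM glutamate. Values averaged over n-3.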

[2] = biological target: Metabotropic glutamate receptor 5 (Rattus norvegicus) (UniProt P31424); experiment: Positive allosteric modulation of rat mGlu5 receptor assessed as calcium mobilization by cell based fluorescence assay; type: functional
Chain of Metabotropic glutamate receptor 5 (Rattus norvegicus) (P31424 21-1203 limits assumed): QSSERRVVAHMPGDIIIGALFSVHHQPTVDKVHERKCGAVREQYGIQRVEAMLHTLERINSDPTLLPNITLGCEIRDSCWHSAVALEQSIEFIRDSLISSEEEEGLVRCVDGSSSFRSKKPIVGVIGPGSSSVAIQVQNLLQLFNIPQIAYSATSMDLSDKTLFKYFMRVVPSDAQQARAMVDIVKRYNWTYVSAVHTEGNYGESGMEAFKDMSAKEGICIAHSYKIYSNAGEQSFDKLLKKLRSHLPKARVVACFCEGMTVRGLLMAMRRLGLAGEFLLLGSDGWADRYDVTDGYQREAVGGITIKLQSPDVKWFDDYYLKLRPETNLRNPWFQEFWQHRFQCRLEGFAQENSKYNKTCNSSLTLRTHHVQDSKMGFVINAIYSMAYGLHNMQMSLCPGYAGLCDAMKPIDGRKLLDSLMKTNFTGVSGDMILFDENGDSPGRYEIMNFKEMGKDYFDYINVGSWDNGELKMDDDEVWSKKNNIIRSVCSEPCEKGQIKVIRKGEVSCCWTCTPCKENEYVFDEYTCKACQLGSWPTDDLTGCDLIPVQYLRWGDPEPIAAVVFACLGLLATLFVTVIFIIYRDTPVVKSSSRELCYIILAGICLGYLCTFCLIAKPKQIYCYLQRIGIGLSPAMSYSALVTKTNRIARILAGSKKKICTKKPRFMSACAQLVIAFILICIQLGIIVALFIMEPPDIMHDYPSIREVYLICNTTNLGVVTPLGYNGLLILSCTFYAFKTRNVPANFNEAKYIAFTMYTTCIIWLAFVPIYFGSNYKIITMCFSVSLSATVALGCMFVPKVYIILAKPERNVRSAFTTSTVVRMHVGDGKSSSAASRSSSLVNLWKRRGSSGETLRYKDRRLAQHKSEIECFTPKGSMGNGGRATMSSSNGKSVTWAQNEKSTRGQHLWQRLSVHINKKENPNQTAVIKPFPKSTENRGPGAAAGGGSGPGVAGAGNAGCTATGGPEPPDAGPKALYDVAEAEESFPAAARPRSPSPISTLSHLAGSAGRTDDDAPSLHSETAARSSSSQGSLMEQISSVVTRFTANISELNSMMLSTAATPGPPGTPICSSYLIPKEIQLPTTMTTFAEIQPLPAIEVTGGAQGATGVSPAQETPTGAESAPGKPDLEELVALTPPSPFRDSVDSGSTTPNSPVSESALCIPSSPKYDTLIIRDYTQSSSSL

[3] = biological target: Metabotropic glutamate receptor 5 (Rattus norvegicus, UniProt P31424); experiment: Modulation of rat mGlu5 receptor assessed as calcium mobilization by cell based fluorescence assay; type: functional
Chain of Metabotropic glutamate receptor 5 (P31424 whole entry): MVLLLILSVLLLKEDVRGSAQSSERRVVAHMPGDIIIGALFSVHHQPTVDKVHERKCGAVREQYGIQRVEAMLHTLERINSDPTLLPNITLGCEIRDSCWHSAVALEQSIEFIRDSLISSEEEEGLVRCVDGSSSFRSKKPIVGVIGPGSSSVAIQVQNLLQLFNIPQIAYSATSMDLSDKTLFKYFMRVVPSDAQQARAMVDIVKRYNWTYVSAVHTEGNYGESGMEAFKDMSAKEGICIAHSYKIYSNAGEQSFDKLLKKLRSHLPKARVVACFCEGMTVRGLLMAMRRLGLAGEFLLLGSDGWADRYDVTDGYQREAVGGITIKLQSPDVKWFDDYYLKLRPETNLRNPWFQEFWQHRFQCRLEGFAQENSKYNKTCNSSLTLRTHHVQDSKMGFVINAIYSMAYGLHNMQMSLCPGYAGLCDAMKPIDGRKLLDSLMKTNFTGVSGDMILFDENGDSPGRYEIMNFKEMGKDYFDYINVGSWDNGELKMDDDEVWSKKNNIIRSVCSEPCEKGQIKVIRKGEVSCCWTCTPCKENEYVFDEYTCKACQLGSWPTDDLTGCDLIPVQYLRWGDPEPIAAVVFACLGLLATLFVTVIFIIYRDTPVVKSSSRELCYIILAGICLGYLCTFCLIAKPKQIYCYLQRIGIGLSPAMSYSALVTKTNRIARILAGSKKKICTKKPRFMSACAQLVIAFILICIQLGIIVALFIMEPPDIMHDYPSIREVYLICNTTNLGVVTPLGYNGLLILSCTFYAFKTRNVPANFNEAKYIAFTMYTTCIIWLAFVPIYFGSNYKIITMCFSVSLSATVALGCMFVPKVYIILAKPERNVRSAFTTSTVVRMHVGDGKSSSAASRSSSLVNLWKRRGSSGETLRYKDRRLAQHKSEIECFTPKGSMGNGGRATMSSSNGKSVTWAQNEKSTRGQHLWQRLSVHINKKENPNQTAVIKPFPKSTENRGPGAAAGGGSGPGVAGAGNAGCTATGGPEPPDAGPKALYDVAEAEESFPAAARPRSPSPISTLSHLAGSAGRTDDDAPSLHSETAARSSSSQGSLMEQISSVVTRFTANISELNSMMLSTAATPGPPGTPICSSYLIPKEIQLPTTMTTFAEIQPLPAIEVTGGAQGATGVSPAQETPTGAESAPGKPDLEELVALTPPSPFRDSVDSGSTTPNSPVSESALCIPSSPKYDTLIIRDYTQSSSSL
Outline: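 Calcium mobilization assay with fluorescence read-out in cells expressing mGlu5; full concentration-response curves; % Glu Max is the amplitude of response with 30 μM test compound as a percentage of the maximal response to 100 μM glutamate; values averaged over n-3.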

[4] = biological target: Metabotropic glutamate receptor 5 (Rattus norvegicus) (UniProt P31424); experiment: Modulation of rat mGlu5 receptor assessed as assessed as calcium mobilization at 30 uM by cell based fluorescence assay; type: functional
[5] = biological target: Metabotropic glutamate receptor 3 (Rattus norvegicus) (UniProt P31422); experiment: Negative allosteric modulation of rat mGlu3 receptor assessed as amplitude response at 30 uM relative to glutamate
Chain of Metabotropic glutamate receptor 3 (Rattus norvegicus) (P31422 23-879 limits assumed): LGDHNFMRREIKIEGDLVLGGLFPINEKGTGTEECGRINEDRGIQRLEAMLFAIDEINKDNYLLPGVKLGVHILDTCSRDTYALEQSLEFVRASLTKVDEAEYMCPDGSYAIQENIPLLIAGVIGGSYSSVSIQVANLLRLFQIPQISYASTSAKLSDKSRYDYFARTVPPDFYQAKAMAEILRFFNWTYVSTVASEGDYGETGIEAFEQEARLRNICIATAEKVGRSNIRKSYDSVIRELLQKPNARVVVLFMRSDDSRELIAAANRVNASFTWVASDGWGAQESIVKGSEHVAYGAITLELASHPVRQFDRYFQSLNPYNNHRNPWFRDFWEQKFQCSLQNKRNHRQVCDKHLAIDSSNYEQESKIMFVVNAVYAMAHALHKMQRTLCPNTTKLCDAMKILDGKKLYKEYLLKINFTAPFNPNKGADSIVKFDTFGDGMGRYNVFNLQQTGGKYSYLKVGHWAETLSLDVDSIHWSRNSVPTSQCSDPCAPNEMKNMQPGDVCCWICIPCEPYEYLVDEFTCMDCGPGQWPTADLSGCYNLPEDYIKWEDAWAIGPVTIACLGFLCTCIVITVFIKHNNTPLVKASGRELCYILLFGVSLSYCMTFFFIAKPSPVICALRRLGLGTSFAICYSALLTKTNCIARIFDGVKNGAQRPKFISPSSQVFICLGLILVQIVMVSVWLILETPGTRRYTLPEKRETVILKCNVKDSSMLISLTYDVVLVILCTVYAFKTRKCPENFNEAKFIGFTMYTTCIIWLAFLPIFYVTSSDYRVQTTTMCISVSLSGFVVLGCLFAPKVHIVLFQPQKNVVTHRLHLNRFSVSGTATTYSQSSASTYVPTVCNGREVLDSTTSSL
Outline: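 Calcium mobilization in cell line stably expressing rat mGlu3 with promiscuous Gα15; fluorescence read-out; amplitude of glutamate response with 30 μM test compound expressed as percentage of maximal response (100 μM glutamate); average of n = 3.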

[6] = biological target: Metabotropic glutamate receptor 5 (Rattus norvegicus) (UniProt P31424); experiment: Negative allosteric modulation of rat mGlu5 receptor assessed as calcium mobilization by cell based fluorescence assay; type: functional

SMILES | IC50 [1] | Activity [2] | EC50 [3] | Activity [4] | Activity [5] | Activity [6]
COc1cccc(N2C[C@@H](C)n3nc(COc4ccc(Cl)cn4)cc3C2=O)c1 | 313 nM | Active | 5070 nM | 78% | 2% | 
C[C@@H]1CN(c2ccc(F)cc2)C(=O)c2cc(COc3ccc(OC(F)(F)F)cc3)nn21 | 4070 nM |  | > 30000 nM |  | 2.66% | 
C[C@@H]1CN(c2ccc(F)cc2F)C(=O)c2cc(COc3ccc(Cl)cn3)nn21 | 280 nM | Active | 2580 nM | 70.8% | 1.34% | 
C[C@@H]1CN(c2ccc(Cl)cc2)C(=O)c2cc(COc3ccc(F)cn3)nn21 | 197 nM | Active | 364 nM | 51.6% | 2.17% | 
COc1ccccc1N1C[C@@H](C)n2nc(COc3ccc(Cl)cn3)cc2C1=O | 690 nM |  | > 10000 nM | 58.5% | 1.29% | Active
C[C@@H]1CN(c2ncccc2F)C(=O)c2cc(COc3ccc(Cl)cn3)nn21 | 362 nM | Active | > 10000 nM | 32.4% | 1.64% | 
C[C@@H]1CN(c2ccc(Cl)cc2)C(=O)c2cc(COc3ccc(Cl)cn3)nn21 | 1230 nM | Active | 3310 nM | 51.2% | 0.94% | 
C[C@@H]1CN(c2ccc(F)cn2)C(=O)c2cc(COc3ccc(Cl)cn3)nn21 | 260 nM | Active | > 10000 nM | 47.9% | 2.44% | 
C[C@@H]1CN(c2cc(F)ccc2C#N)C(=O)c2cc(COc3ccc(Cl)cn3)nn21 | 529 nM |  | > 30000 nM |  | 1.55% | 
C[C@@H]1CN(c2cccc(F)c2)C(=O)c2cc(COc3ccc(Cl)cn3)nn21 | 206 nM | Active | 5970 nM | 63.5% | 1.38% | 
C[C@@H]1CN(c2cccc(C#N)c2)C(=O)c2cc(COc3ccc(Cl)cn3)nn21 | 825 nM | Active | > 10000 nM | 32.2% | 1.75% | 
Cc1cccc(N2C[C@@H](C)n3nc(COc4ccc(Cl)cn4)cc3C2=O)c1 | 392 nM | Active | 3600 nM | 69.9% | 1.71% | 
COc1cccc(OCc2cc3n(n2)[C@H](C)CN(c2ccc(F)cc2)C3=O)c1 | 1290 nM | Active | 1840 nM | 32.4% | 1.78% | 
C[C@@H]1CN(c2ccc(F)cc2)C(=O)c2cc(COc3ccc(Cl)cc3)nn21 | 1170 nM | Active | 604 nM | 81.8% | 1.86% | 
C[C@@H]1CN(c2ccc(F)cc2)C(=O)c2cc(COc3ccccc3)nn21 | 267 nM | Active | 46 nM | 87.7% | 2.21% | 
CCc1ccc(OCc2cc3n(n2)[C@H](C)CN(c2ccc(F)cc2)C3=O)cc1 | 830 nM | Active | 3210 nM | 50.8% | 2.29% | 
C[C@@H]1CN(c2ccc(F)cc2)C(=O)c2cc(COc3cccc(C(F)(F)F)n3)nn21 | 2360 nM |  | > 30000 nM |  | 2.06% | 
C[C@@H]1CN(c2ccc(F)cc2)C(=O)c2cc(COc3ccccc3F)nn21 | 530 nM | Active | 195 nM | 89.3% | 2.9% | 
C[C@@H]1CN(c2ccc(F)cc2)C(=O)c2cc(COc3cccc(F)c3)nn21 | 773 nM | Active | 73 nM | 86.1% | 1.19% | 
C[C@@H]1CN(c2ccncc2)C(=O)c2cc(COc3ccc(F)cn3)nn21 | 881 nM |  | > 30000 nM |  | 0.77% | 
C[C@@H]1CN(c2ccc(F)cc2)C(=O)c2cc(COc3ccc(F)cc3F)nn21 | 417 nM | Active | 307 nM | 82.3% | 1.7% | 
C[C@@H]1CN(c2ncccc2C#N)C(=O)c2cc(COc3ccc(Cl)cn3)nn21 | 677 nM |  | > 30000 nM |  | 1.35% | 
C[C@@H]1CN(c2ccc(F)cc2)C(=O)c2cc(COc3ccc(C#N)cc3)nn21 | 784 nM | Active | 1940 nM | 38.6% | 2.53% | 

SMILES | IC50 [1] | Activity [2] | EC50 [3] | Activity [4] | Activity [5] | Activity [6]
C[C@@H]1CN(c2ccc(F)cc2)C(=O)c2cc(COc3ccc(C(F)(F)F)cc3)nn21 | 1850 nM |  | > 30000 nM |  | 4.13% | 
C[C@@H]1CN(c2cc(F)cc(F)c2)C(=O)c2cc(COc3ccc(Cl)cn3)nn21 | 420 nM | Active | > 10000 nM | 33.1% | 2.18% | 
COc1cccc(OCc2cc3n(n2)[C@H](C)CN(c2ccc(F)cc2)C3=O)n1 | 1590 nM | Active | > 10000 nM | 31.2% | 1.94% | 
COc1ccccc1OCc1cc2n(n1)[C@H](C)CN(c1ccc(F)cc1)C2=O | 2540 nM | Active | > 10000 nM | 63.7% | 2.32% | 
C[C@@H]1CN(c2ccccc2Cl)C(=O)c2cc(COc3ccc(Cl)cn3)nn21 | 328 nM | Active | 5450 nM | 51% | 1.87% | 
C[C@@H]1CN(c2ccc(F)cc2)C(=O)c2cc(COc3ncccc3F)nn21 | 1100 nM | Active | 4300 nM | 78.5% | 2.22% | 
C[C@@H]1CN(c2ccc(F)cc2)C(=O)c2cc(COc3ccccc3Cl)nn21 | 532 nM | Active | 419 nM | 84.4% | 1.63% | 
COc1ccc(N2C[C@@H](C)n3nc(COc4ccc(F)cn4)cc3C2=O)cc1 | 320 nM | Active | 1380 nM | 32.3% | 1.23% | 
C[C@@H]1CN(c2c(F)cccc2F)C(=O)c2cc(COc3ccc(Cl)cn3)nn21 | 225 nM | Active | 1420 nM | 40.3% | 2.06% | 
C[C@@H]1CN(c2ccc(C#N)cc2)C(=O)c2cc(COc3ccc(Cl)cn3)nn21 | 539 nM | Active | 3320 nM | 23.1% | 1.84% | 
Cc1ccc(OCc2cc3n(n2)[C@H](C)CN(c2ccc(F)cc2)C3=O)cc1 | 1190 nM | Active | 1080 nM | 92.5% | 1.72% | 
Cc1ccc(N2C[C@@H](C)n3nc(COc4ccc(Cl)cn4)cc3C2=O)cc1 | 410 nM | Active | > 10000 nM | 70.8% | 1.39% | 
Cc1ccccc1N1C[C@@H](C)n2nc(COc3ccc(Cl)cn3)cc2C1=O | 571 nM | Active | 2280 nM | 80.7% | 1.95% | 
C[C@@H]1CN(c2ccccc2F)C(=O)c2cc(COc3ccc(Cl)cn3)nn21 | 226 nM | Active | 3240 nM | 57.3% | 1.74% | 
C[C@@H]1CN(c2ccccc2C#N)C(=O)c2cc(COc3ccc(Cl)cn3)nn21 | 429 nM | Active | 4970 nM | 38.1% | 1.64% | 
C[C@@H]1CN(c2ccc(F)nc2)C(=O)c2cc(COc3ccc(Cl)cn3)nn21 | 408 nM | Active | > 10000 nM | 30.6% | 1.45% | 
COc1ccc(OCc2cc3n(n2)[C@H](C)CN(c2ccc(F)cc2)C3=O)cc1 | 1040 nM | Active | 1340 nM | 40.2% | 1.76% | 
COc1ccc(N2C[C@@H](C)n3nc(COc4ccc(Cl)cn4)cc3C2=O)cc1 | 439 nM | Active | 4330 nM | 59.4% | 2.07% | 
C[C@@H]1CN(c2cccc(Cl)c2)C(=O)c2cc(COc3ccc(Cl)cn3)nn21 | 558 nM | Active | 2870 nM | 65.8% | 1.63% | 
COc1cccnc1OCc1cc2n(n1)[C@H](C)CN(c1ccc(F)cc1)C2=O | 6760 nM |  | > 30000 nM |  | -1.14% | 
Cc1ccccc1OCc1cc2n(n1)[C@H](C)CN(c1ccc(F)cc1)C2=O | 721 nM | Active | 1500 nM | 83.7% | 1.56% | 
C[C@@H]1CN(c2cccc(F)c2F)C(=O)c2cc(COc3ccc(Cl)cn3)nn21 | 852 nM | Active | 6680 nM | 36.1% | 0.33% | 
C[C@@H]1CN(c2ccc(F)cc2)C(=O)c2cc(COc3ncccc3C(F)(F)F)nn21 | 2940 nM |  | > 30000 nM |  | 2.11% | 
